# From ChEMBL document CHEMBL4304839, “Development of a novel class of peroxisome proliferator-activated receptor (PPAR) gamma ligands as an anticancer agent with a unique binding mode based on a non-thiazolidinedione scaffold” (Bioorg Med Chem, 2019)
# Activity calls are given as the source filed them. No cut-off for these calls is given here.
# Columns and labels:
# [1] = molecular target: T1, Peroxisome proliferator-activated receptor gamma (Homo sapiens) (UniProt P37231); test: Transactivation of chimeric GAL4-fused human PPARgamma transfected in HEK293EBNA cells measured at 24 hrs after drug treatment by steady-Glo luciferase assay reagent based luminescence assay relative to pioglitazone; type: cell-based
# T1 sequence (whole entry): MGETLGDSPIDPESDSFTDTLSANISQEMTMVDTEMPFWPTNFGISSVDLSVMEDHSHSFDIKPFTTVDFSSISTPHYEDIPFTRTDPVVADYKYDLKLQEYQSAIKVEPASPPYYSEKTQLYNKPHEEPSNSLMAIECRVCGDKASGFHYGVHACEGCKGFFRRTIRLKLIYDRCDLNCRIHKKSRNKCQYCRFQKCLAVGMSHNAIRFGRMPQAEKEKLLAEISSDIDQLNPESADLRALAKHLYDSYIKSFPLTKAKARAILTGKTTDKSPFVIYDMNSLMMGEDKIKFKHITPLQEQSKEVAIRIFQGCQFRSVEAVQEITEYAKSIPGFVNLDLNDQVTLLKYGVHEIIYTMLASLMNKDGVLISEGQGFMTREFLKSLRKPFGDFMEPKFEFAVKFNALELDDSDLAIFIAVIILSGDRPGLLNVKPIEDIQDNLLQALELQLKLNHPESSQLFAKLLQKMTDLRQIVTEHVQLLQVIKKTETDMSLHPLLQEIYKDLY
# Procedure, shortened: (§1)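 HEK293EBNA cells in DMEM with 10% FBS, 37 °C, 5% CO2, transiently co-transfected with pM-human PPARγ/GAL4 expression vector and pZAC19-Luc reporter; 24 h later plated and treated with compound 1-3000 nM (n = 3 per concentration), diluted from DMSO in unsupplemented DMEM, for 24 h. Steady-Glo luciferase readout, normalized to pioglitazone 1000 nM (100%); EC50 at 50% of own maximum.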
# [2] = AUC in BALB/c mouse at 10 mg/kg, po by LC-MS/MS analysis; type: ADME, organism-based; details: in vivo
# Procedure, shortened: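 Male BALB/c mice, single oral dose 10 mg/kg (n = 2). Tail-vein blood at set times, plasma protein-precipitated with acetonitrile plus internal standard, LC-MS/MS (APCI, positive ion), quantified against standard curve in control plasma; AUC by noncompartmental analysis of concentration-time profile.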
# [3] = molecular target: T1, Peroxisome proliferator-activated receptor gamma (Homo sapiens); test: Agonist activity at PPARgamma in human MKN45 cells assessed as induction of cell aggregation incubated for 5 days by Hoechst 33342 staining based IN cell analyzer method relative to (E)-3-(1-(8-((4-methyl-2-propyl-1H-benzo[d]imidazol-1-yl)methyl)dibenzo[b,e]oxepin-11(6H)-ylidene)ethyl)-1,2,4-oxadiazol-5(4H)-one
# Procedure, shortened: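 MKN45 cells in RPMI1640 with 10% FBS at 37 °C, 5% CO2, seeded 2500 cells/well and exposed to compound 1-1000 nM (n = 3 per concentration) for 5 days. Nuclei stained with Hoechst 33342, imaged on IN Cell Analyzer, nuclear area computed. Maximum activity expressed as % of reference compound maximum; EC50 = concentration giving 50% of own maximum.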
# [4] = Intrinsic clearance in human liver microsomes incubated for 30 mins in presence of NADPH by LC-MS/MS analysis
# [5] = molecular target: T2, Peroxisome proliferator-activated receptor gamma (Homo sapiens, UniProt P37231); test: Transactivation of chimeric GAL4-fused human PPARgamma transfected in HEK293EBNA cells measured at 24 hrs after drug treatment by steady-Glo luciferase assay reagent based luminescence assay; type: cell-based; procedure, shortened: as §1
# T2 sequence (P37231 whole entry): T1 sequence (whole entry)
# Homo sapiens [6] = test: Antitumour activity against human AsPC1/AG1 cells xenografted in SCID mouse assessed as increase in cell differentiation marker krt20 mRNA expression level at 100 mg/kg, po bid for 14 days starting from 7th day post tumor inoculation and measured at 4 hrs post last dose by qRT-PCR analysis; type: functional, organism-based
# Procedure, shortened: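 Male SCID mice bearing s.c. AsPC-1/AG1 tumours (3×10^7 cells in PBS), dosed orally twice daily for 14 days from day 7 after inoculation; vehicle 0.5% MC400. Tumours collected 4 h after last dose; angptl4 and krt20 mRNA measured by qPCR, fold induction relative to baseline.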
# Homo sapiens [7] = test: Antitumour activity against human AsPC1/AG1 cells xenografted in SCID mouse assessed as reduction in tumor volume at 12.5 to 100 mg/kg, po bid for 14 days starting from 7th day post tumor inoculation; type: functional, organism-based
# Procedure, shortened: (§2)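 Male SCID mice (8 weeks) inoculated s.c. with 3×10^7 AsPC-1/AG1 cells; from day 7, randomized by tumour volume into groups of 5 given 12.5, 25, 50 or 100 mg/kg or 0.5% MC400 vehicle orally twice daily for 14 days. Volume = 0.5 × major × minor² measured twice weekly; relative volume V/V0 versus day 0; Steel test, P < 0.05.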
# Homo sapiens [8] = test: Antitumour activity against human AsPC1/AG1 cells xenografted in SCID mouse assessed as increase in angptl4 mRNA expression at 100 mg/kg, po bid for 14 days starting from 7th day post tumor inoculation and measured at 4 hrs post last dose by qRT-PCR analysis
# [9] = Toxicity in Crlj:CD1(ICR) mouse assessed as serum hematocrit value at 50 mg/kg, po bid for 4 days by micro-hematocrit method (reference value: 44.1%); type: organism-based; details: in vivo, 96 h
# [10] = Toxicity in Crlj:CD1(ICR) mouse assessed as serum hematocrit value at 200 mg/kg, po bid for 4 days by micro-hematocrit method (reference value: 44.1%); type: organism-based; details: in vivo, 96 h
# Homo sapiens [11] = test: Antitumour activity against human AsPC1/AG1 cells xenografted in SCID mouse assessed as saturated level of reduction in tumor volume at >25 mg/kg, po bid for 14 days starting from 7th day post tumor inoculation and measured after 10 days; type: functional, organism-based; procedure, shortened: as §2
# [12] = Antitumour activity against human AsPC1/AG1 cells xenografted in SCID mouse assessed as minimal dose required for reduction in tumor volume administered orally bid for 14 days starting from 7th day post tumor inoculation; type: functional; details: ASPC1, po, 336 h, read-out: MED; procedure, shortened: as §2
# [13] = Toxicity in C57BL/6 mouse assessed as hematocrit level at 40 mg/kg (reference value: 45%); type: organism-based; details: in vivo
Structure (SMILES),Emax [1] [%],AUC [2] [ng·h/mL],Emax [3] [%],CLint scaled at 0.5 h [4] [mL/min/kg],EC50 [5] [nM],further results
COCc1nc2cc(Cl)ccn2c1Cc1ccc2c(c1)COc1cc(F)ccc1/C2=C(\C)c1noc(=O)[nH]1,9,2450,106,,,
CCCc1nc2ccccc2n1Cc1ccc2c(c1)COc1c(F)cccc1/C2=C(\C)c1noc(=O)[nH]1,8.7,,101,377,4.4,
CCCc1nc2c(C)cccc2n1Cc1ccc2c(n1)COc1ccccc1/C2=C(\C)c1noc(=O)[nH]1,,,,> 415,86,
C/C(=C1/c2ccc(Cn3c(C4CC4)nc4cscc43)cc2COc2cc(F)ccc21)c1noc(=O)[nH]1,13.7,196,105,41.7,21,
CCCc1nc2c(C)cccc2n1Cc1ccc2c(c1)COc1ccccc1/C2=C(\C)c1noc(=O)[nH]1,,,,> 415,,
CCCc1nc2c(C)cccc2n1Cc1ccc2c(c1)OCc1ncccc1/C2=C(\C)c1noc(=O)[nH]1,,,,34.3,2190,
CCc1ccc(CCOc2ccc(CC3SC(=O)NC3=O)cc2)nc1 (centres undefined) [PIOGLITAZONE],,,,,,Activity [13]: 41%
CCCc1nc2ccccc2n1Cc1ccc2c(c1)COc1cc(F)ccc1/C2=C(\C)c1noc(=O)[nH]1,11.7,1480,104,,,
CCCc1nc2ccccc2n1Cc1ccc2c(c1)COc1ccc(F)cc1/C2=C(\C)c1noc(=O)[nH]1,6.9,,102,> 415,,

# Now from value to compound, other results behind:
Emax [1] [%],AUC [2] [ng·h/mL],Emax [3] [%],CLint scaled at 0.5 h [4] [mL/min/kg],EC50 [5] [nM],Structure (SMILES),further results
13.7,,105,167,24 to 59,C/C(=C1/c2ccc(Cn3c(C4CC4)nc4c(Cl)nccc43)cc2COc2cc(F)ccc21)c1noc(=O)[nH]1,
15.1,1710,102,66.7,11,C/C(=C1/c2ccc(Cc3c(C4CC4)nc4ccc(Cl)cn34)cc2COc2cc(F)ccc21)c1noc(=O)[nH]1,
12.6,10200,101,,3.6,C/C(=C1/c2ccc(Cc3c(C4CC4)nc4cc(Cl)ccn34)cc2COc2cc(F)ccc21)c1noc(=O)[nH]1,
10.6,6890,103,,,C/C(=C1/c2ccc(Cc3c(C4CC4)nc4c(Cl)cccn34)cc2COc2cc(F)ccc21)c1noc(=O)[nH]1,Activity (Homo sapiens [6]): Active; inhibition (Homo sapiens [7]): Active; Activity (Homo sapiens [8]): Active; Activity [9]: 42.9%; Activity [10]: 42%; inhibition (Homo sapiens [11]): Active; minimal effective dose [12]: 12.5 to 25 mg/kg
9.8,3750,106,,19,C/C(=C1/c2ccc(Cc3c(C4CC4)nc4ccccn34)cc2COc2cc(F)ccc21)c1noc(=O)[nH]1,
9.7,8760,110,33.3,23,C/C(=C1/c2ccc(Cc3c(C4CC4)nc4c5c(ccn34)OCC5)cc2COc2cc(F)ccc21)c1noc(=O)[nH]1,
13.5,5510,112,,13,C/C(=C1/c2ccc(Cc3c(C4CC4)nc4cc(F)ccn34)cc2COc2cc(F)ccc21)c1noc(=O)[nH]1,
10.3,,101,38.3,32 to 38,C/C(=C1/c2ccc(Cn3c(C4CC4)nc4c(Cl)ccnc43)cc2COc2cc(F)ccc21)c1noc(=O)[nH]1,
7.4,1090,96,21.7,7.3,COCc1nc2c(Cl)cccn2c1Cc1ccc2c(c1)COc1cc(F)ccc1/C2=C(\C)c1noc(=O)[nH]1,
